# Screens deposited in PubChem BioAssay by several laboratories.
# Rows were chosen to be rich in hits. Some 2.5% of all compounds tested hit in one or more screens of this group.
# Tb hexokinase = T. brucei hexokinase 1 inhibition. recombinant TbHK1, G6PDH-coupled NADH A340. inhibition, % at 10 µM. 220,000 tested, 0.11% active. AID 1430;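 active means inhibition of 50% or more in the single-dose primary screen; inactive means inhibition below 50%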
# PHOSPHO1 block = PHOSPHO1 (human) inhibition. AID 1565. 290,000 tested, 1.1% active. recombinant PHOSPHO1, absorbance phosphatase assay. inhibition, % at 13.3 µM; in the data active means inhibition above about 60%
# Target sequence (Q8TCT1 whole entry, looked up): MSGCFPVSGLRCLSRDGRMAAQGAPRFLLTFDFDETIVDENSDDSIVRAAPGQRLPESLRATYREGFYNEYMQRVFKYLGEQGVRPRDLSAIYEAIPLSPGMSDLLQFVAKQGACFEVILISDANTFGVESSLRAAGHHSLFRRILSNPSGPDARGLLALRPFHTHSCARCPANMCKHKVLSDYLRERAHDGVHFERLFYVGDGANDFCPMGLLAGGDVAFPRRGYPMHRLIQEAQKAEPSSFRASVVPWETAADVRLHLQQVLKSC
# PGE2 EP2 inh = blocks the human prostaglandin E2 receptor EP2; P43116; C6 glioma cells expressing human EP2, cAMP TR-FRET; cells stimulated with saturating PGE2; inhibition, % at 25 µM; 260,000 tested, 0.52% active; AID 1422;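 active means percent inhibition above 40 after rounding to a whole number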;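 further: rat C6 glioma host cells with rolipram phosphodiesterase inhibitor present; the protocol text gives 20 µM as final concentration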
# Target sequence (P43116 whole entry, looked up): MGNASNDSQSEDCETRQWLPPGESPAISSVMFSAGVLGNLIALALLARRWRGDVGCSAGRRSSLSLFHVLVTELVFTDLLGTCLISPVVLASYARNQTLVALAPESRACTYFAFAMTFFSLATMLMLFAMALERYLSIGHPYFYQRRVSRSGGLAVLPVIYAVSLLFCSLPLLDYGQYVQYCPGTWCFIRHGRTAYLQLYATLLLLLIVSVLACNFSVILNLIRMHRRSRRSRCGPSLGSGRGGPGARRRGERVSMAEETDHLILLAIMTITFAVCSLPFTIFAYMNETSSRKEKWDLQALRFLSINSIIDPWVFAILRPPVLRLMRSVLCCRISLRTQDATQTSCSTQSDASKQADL
# EP2 modulator = EP2 receptor (human) modulation; P43116; EP2-expressing cells, cAMP HTRF FRET, PGE2 co-stimulation; induction, % at 25 µM; 260,000 tested, 0.83% active;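 active means compounds whose cAMP rise, as percent of the full-agonist control response, exceeds 60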;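 further: rat C6 glioma line stably carrying human EP2 under a CMV promoter; the protocol text gives 20 µM as final concentration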
# HKDC1 inhibitor = blocks human hexokinase HKDC1 activity; Q2TB90; recombinant HKDC1, G6PDH/diaphorase resazurin coupled fluorescence; inhibition, % at 20 µM; 340,000 tested, 0.16% active; AID 493160;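 active means inhibition above about 35% when tested at 20 µM, limit read from the data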
#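 Test system: recombinant HKDC1 (HK5) hexokinase enzyme, produced in-house / Doses: 20 µM test compound, 1% DMSO / Timing: 90 min, room temperature / Detection: G6PDH/diaphorase-coupled fluorescence, 1 mM NADP, 100 µM resazurin, 525/613 nm / Control set: DMSO wells with and without enzyme mix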
# PfG6PD inh = PfG6PD (Plasmodium falciparum) enzyme inhibition; PfGluPho enzyme, NADPH resazurin-diaphorase fluorescence; inhibition, % at 20 µM; 350,000 tested, 0.78% active; AID 504690;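 active means inhibition reaching at least a set limit at 20 µM in the primary screen, cut at about 59% in these data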
# PfGluPho conf = PfG6PD inhibition, single-dose confirmed | recombinant PfGluPho, NADPH-diaphorase-resazurin fluorescence | inhibition, % at 20 µM | shares compounds with PfG6PD inh | AID 504753 | 2,400 tested, 34% active;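 active means inhibition of at least 50% at 20 µM in any single replicate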
# Diaphorase 10uM = inhibits diaphorase or oxidizes, flagging false PfG6PD hits; shares compounds with PfG6PD inh; inhibition, % at 20 µM; 820 tested, 39% active; diaphorase-coupled resazurin reduction, fluorescence, NADPH 10 uM;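 active means average inhibition reaching 50% or more with the compound at 20 µM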;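 further: resorufin red fluorescence formed as diaphorase reduces resazurin using NADPH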
# Diaph ctr 30uM = inhibits diaphorase or oxidizes, flagging false PfG6PD hits; shares compounds with PfG6PD inh; Diaphorase/resazurin coupled assay, resorufin fluorescence, 30 uM NADPH; inhibition, % at 20 µM; 820 tested, 29% active; AID 504863;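 active means inhibition averaging 50% or more, tested at 20 µM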
# Hits are given with their value; n = inactive; x = no result given.
SMILES,Tb hexokinase,PHOSPHO1 block,PGE2 EP2 inh,EP2 modulator,HKDC1 inhibitor,PfG6PD inh,PfGluPho conf,others
CC1CCCCC12NC(=S)N(c1ccccc1)N2 (stereo not given),n,n,n,n,n,60.1,n,
COc1ccc(C(=O)/C=C2\Sc3ccccc3N2C)cc1,n,n,n,n,n,94.6,47.7,Diaphorase 10uM=55.3;Diaph ctr 30uM=n
COc1ccc(-c2nc(N)ncc2-c2ccccc2OC)c(O)c1,x,n,x,x,n,74,n,
CNC(=O)CO/N=C/c1ccc(N(C)C)cc1,n,n,n,n,n,n,x,
COCCSc1nnc(NC(=O)c2ccccc2Cl)s1,x,x,n,n,x,x,x,
N#Cc1ccc(-c2nc3ccc(Br)cn3c2Cc2ccccc2)cc1,x,x,x,x,x,88.7,n,
O=C(CN1CCN(c2ccc(O)cc2)CC1)Nc1cc(S(=O)(=O)N2CCCC2)ccc1Cl,n,n,n,n,n,67,n,
c1ccc(-c2nn3c(C4COc5ccccc5O4)nnc3s2)cc1 (stereo not given),n,x,x,x,x,x,x,
COc1ccc(OC)c(C2NC(=O)C(C#N)=C(S)N2c2ccccc2C)c1 (stereo not given),x,x,n,n,x,x,x,
COc1cc(C2C(C#N)=C(N)Oc3n[nH]c(-c4cccs4)c32)cc(OC)c1OC(C)=O (stereo not given),x,x,n,n,x,x,x,
Fc1ccc(-c2nc3ccccn3c2NCC2CCCO2)cc1 (stereo not given),x,x,n,n,x,x,x,
Cn1c(=O)c(C(=O)NCCN2CCNCC2)c(O)c2ccccc21,x,x,n,n,x,x,x,
CCC(CC)C(=O)Nc1nnc(SCC(=O)Nc2ccccc2F)s1,x,x,n,n,x,x,x,
Cc1cc(C)c[n+](C2=C([O-])c3ccccc3C(=O)/C2=N\S(=O)(=O)c2cccs2)c1,n,n,n,n,n,66,50,Diaphorase 10uM=50;Diaph ctr 30uM=n
Cc1onc(-c2ccccc2)c1C(=O)N/N=C/c1cc(Br)c(Br)o1,n,n,n,n,n,63.8,n,
Cc1cccc(C(=O)Nc2ccc(C(=O)c3ccccc3)cc2)c1,x,x,x,x,n,63.1,n,
COC(=O)c1ccc(CSc2ncnc3ccccc23)o1,n,n,n,n,n,n,x,
CCN1CCCC1CNC(=O)c1ccc2c(c1)NC(=O)/C(=C\c1ccc(C)cc1)S2 (stereo not given),x,n,x,x,n,117.3,104.5,Diaphorase 10uM=n;Diaph ctr 30uM=n
CCN(CC)c1nc2c(c(=O)n(C)c(=O)n2C)n1Cc1ccccc1Cl,x,x,n,n,x,x,x,
COc1ccc(-n2c(SC(C)C(=O)Nc3ccccc3C)nnc2-c2ccncc2)cc1 (stereo not given),x,x,n,n,x,x,x,
Oc1ccc(/C=N/NC(=S)Nc2cccnc2)cc1O,n,n,n,n,n,n,x,
CC(=O)C1=C(C)NC(SCC(=O)c2ccc(Cl)cc2)=C(C#N)C1c1ccco1 (stereo not given),n,n,n,n,n,n,x,
O=C(NC1(c2cccc(F)c2)CCCC1)c1cnccn1,x,x,x,n,x,x,x,
CCSc1nc2c([nH]1)c(=O)n(C)c(=S)n2C,x,x,x,x,n,62.1,n,
CN(CC(=O)NCc1ccc2c(c1)OCO2)S(=O)(=O)c1cc(Cl)ccc1Cl,x,x,n,n,x,x,x,
SMILES,Tb hexokinase,PHOSPHO1 block,PGE2 EP2 inh,EP2 modulator,HKDC1 inhibitor,PfG6PD inh,PfGluPho conf,others
O=C(c1ccc2nc(-c3ccco3)c(-c3ccco3)nc2c1)N1CCN(c2ncccn2)CC1,n,n,n,n,n,68.5,n,
O=C(NCc1ccco1)c1cccnc1-c1nc2ccccc2s1,n,n,x,n,n,59.7,n,
CCn1c(N2CCC(C(=O)NCCc3ccc(O)c(O)c3)CC2)nc2ccccc21,x,x,n,n,x,x,x,
COc1ccc(-n2cc(-c3ccccc3)c3c(N4CCOCC4)ncnc32)cc1,n,n,n,n,n,n,x,
CCOC(=O)c1c(NC(=O)CSc2nnc(Cc3ccccc3)o2)sc(C(C)=O)c1C,n,n,n,n,n,n,x,
COC(=O)c1[nH]c2ccc(C)cc2c1NS(=O)(=O)c1ccc(F)c(C)c1,n,n,x,63.3,n,67.9,n,
CC(C)(C)c1cc(C(=S)N2CCN(CCO)CC2)cc(C(C)(C)C)c1O,n,n,n,n,n,60.0,n,
O=[N+]([O-])c1ccc(-[n+]2ccc3ccccc3c2)c([N+](=O)[O-])c1,x,x,x,x,n,93.8,67.0,Diaphorase 10uM=n;Diaph ctr 30uM=n
COC(=O)Cc1ccc(NC(=O)c2ccc(Br)o2)cc1,n,n,n,n,n,n,x,
COc1ccc(NC(=O)CSc2nnc(-c3cccc(Br)c3)o2)cc1,x,x,n,n,x,x,x,
CC1(C#N)c2ccccc2C(Br)=CN1C(=O)c1ccccc1 (stereo not given),x,x,x,x,n,n,x,
O=C(O)/C=C/c1ccc([N+](=O)[O-])o1,n,n,n,n,n,n,x,
O=C(O)c1cc(-c2ccc(F)cc2)n[nH]1,x,x,n,n,x,x,x,
c1nc(SSc2ncnc3nc[nH]c23)c2[nH]cnc2n1,x,x,x,x,n,118.2,107.6,Diaphorase 10uM=n;Diaph ctr 30uM=n
Oc1c(Cl)cc(Cl)cc1C=Nc1cc(C(F)(F)F)ccc1N1CCc2ccccc2C1,n,n,n,n,n,72.2,n,
Cc1[nH]c2ccccc2c1/C=N/NC(=O)c1cccc(S(=O)(=O)Nc2cccc(C(F)(F)F)c2)c1,n,n,n,n,n,65.6,n,
